# Assay outcomes: PubChem BioAssay, several laboratories
# procasp7 counter: activates human procaspase-7, counter-screen for procaspase-3 activators; P55210; recombinant procaspase-7, Ac-DEVD-pNA absorbance 405 nm; D23A/D198A/D206A triple mutant, cannot self-cleave; scale: DMSO 0, 5 µM enzyme 100; activation, % at 8.5 µM; hit rate 0.093% among 330,000;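 active means percent activation above the screen-wide mean plus 3 SD, cut at about 25% in these data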
#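 Assay system – Uncleavable procaspase-7 mutant enzyme · Quantity – 2 µM procaspase-7 mutant as dispensed · Times – 1 h preincubation, 2 h reaction · Dosing – single nominal 8.5 µM compound dose, 0.8% DMSO final · Buffer or medium – Zinc-free 50 mM HEPES buffer, pH 7.4, with NaCl and Triton X-100 · Detection – Epi-absorbance of released pNA at 405 nm, two timepoints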
# CHT PAM: human CHT allosteric activation | Q9GZV3 | CHT-expressing cells, membrane potential dye, choline EC20; hits give high values; LV-AA mutant CHT in HEK293 cells | B-score at 10 µM | hit rate 0.49% among 310,000 | AID 488977;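 active means initial fluorescence not abnormally high and integrated response B-score, plate-corrected, over 3 SD above library mean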
# Target sequence (Q9GZV3 whole entry, looked up): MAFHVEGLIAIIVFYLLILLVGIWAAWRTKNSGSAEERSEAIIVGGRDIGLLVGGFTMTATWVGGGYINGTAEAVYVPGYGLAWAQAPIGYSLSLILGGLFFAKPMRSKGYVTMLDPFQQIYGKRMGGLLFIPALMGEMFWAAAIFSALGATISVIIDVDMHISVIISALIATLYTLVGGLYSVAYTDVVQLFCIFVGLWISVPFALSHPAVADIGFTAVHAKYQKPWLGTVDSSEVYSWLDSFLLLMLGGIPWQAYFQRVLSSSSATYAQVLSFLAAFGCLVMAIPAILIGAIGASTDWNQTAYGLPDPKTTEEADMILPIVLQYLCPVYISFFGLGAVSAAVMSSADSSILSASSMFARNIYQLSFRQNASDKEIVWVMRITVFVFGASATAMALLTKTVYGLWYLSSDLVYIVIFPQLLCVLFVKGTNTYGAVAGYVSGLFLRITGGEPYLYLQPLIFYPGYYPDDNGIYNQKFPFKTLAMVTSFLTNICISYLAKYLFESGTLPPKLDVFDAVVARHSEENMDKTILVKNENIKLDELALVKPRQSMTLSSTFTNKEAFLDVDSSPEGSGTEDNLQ
# procasp3 activ: activators of human procaspase-3; recombinant procaspase-3 D3A, Ac-DEVD-pNA absorbance 405 nm; activation, % at 8.5 µM; P42574; hit rate 0.11% among 330,000; AID 463141;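 active means activation above the mean of all tested compounds plus 3 SD, cut at about 21% in these data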;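 further: 0% = DMSO alone and 100% = DMSO wells spiked with extra 5 µM PC-3 D3A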
#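 Assay system – Procaspase-3 D3A mutant · Benchmarks – DMSO low control, extra-enzyme high control · Technique – 405 nm absorbance of p-nitroaniline, reads at 0 and 120 min · Doses – 8.5 µM nominal · Measure – % activation between DMSO and enzyme-spiked controls · Also added – Ac-DEVD-pNA chromogenic peptide substrate · Schedule – 1 h compound preincubation, 2 h substrate hydrolysis at 25 °C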
# CHT block: inhibitors of human choline transporter CHT | Q9GZV3 | CHT-expressing cells, membrane potential dye, choline response; hits give low values | B-score at 10 µM | hit rate 0.86% among 310,000 | AID 488975;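 active means B-score over 3 SD under the library average, and starting fluorescence ratio not unusually high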;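 further: choline stimulus applied at its EC90 after an EC20 pre-addition; B-score computed on integrated fluorescence ratio after choline addition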
# CHT block conf: confirmation of human choline transporter CHT inhibitors; CHT-expressing cells, choline membrane potential dye; LV-to-AA substituted CHT, HEK293 cells; CHT activity remaining % of control (hits give low values), % at 10 µM; hit rate 70% among 2,400; shares compounds with CHT block;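 active means choline transporter activity left, mean of duplicates at 10 µM, below buffer-only control mean minus 3 SD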;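 further: depolarization triggered by choline at its EC90 following an EC20 pre-addition; 0% = hemicholinium-3 full block and 100% = buffer-only control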
# HEK293 CHT ctr: activity in parental HEK293 cells lacking CHT. shares compounds with CHT block. membrane potential dye, choline response; active = decrease or increase beyond buffer ±3SD. membrane potential ratio readout (active if shifted either direction beyond buffer ±3SD; no single direction) at 10 µM. hit rate 4% among 2,400. AID 493222;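 further: parental cells lack the transporter so any hit is non-specific; ratio is peak minus trough fluorescence over baseline after EC90 choline challenge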
# * hit, by the source's call; i = inactive; x = not tested or not shown. Sampled rows, rich in hits. Any-hit rate of the full collection: about 1.3%.
SMILES,procasp7 counter,CHT PAM,procasp3 activ,CHT block,CHT block conf,HEK293 CHT ctr
CCOC(=O)c1cc(C)n(Cc2ccc(OCC)c(OC)c2)c1C,7,i,-5,i,x,x
O=C(NCCCN1CCOCC1)c1ccc2c(c1)N(Cc1cccc(Cl)c1)C(=O)c1ccccc1S2=O (stereo unspecified),4,i,0,i,x,x
Cc1nn(C(C)C(=O)NC(C)CCc2ccccc2)c(=O)c2cc3occc3n12 (stereo unspecified),-7,i,2,-6.9*,55%*,i
COc1cccc(CN2CCCC(C(=O)c3ccc4c(c3)OCO4)C2)c1OC (stereo unspecified),-4,i,-7,-12*,i,i
O=C(NCCN1CCCC1)c1ccc2c(c1)N(Cc1cccc(Cl)c1)C(=O)c1ccccc1S2(=O)=O,1,i,7,-9.5*,34%*,i
CCOCCCNS(=O)(=O)c1ccc(NC(=O)c2ccc([N+](=O)[O-])cc2Cl)cc1,-5,i,4,-10*,-5.7%*,i
Cc1ccc(NS(=O)(=O)c2cc(Br)cnc2N)c(Cl)c1,4,i,-3,i,x,x
CC1CCN(CCNC(=O)C2CCCN(S(=O)(=O)c3cccc4nsnc34)C2)CC1 (stereo unspecified),-1,i,-4,-8.1*,18%*,i
COc1ccc(C(=O)OCC2CC(c3ccccc3)=NO2)cc1OC (stereo unspecified),-14,i,3,i,x,x
CC1CCCCC1NC(=S)Nc1ccc(SC(F)F)cc1 (stereo unspecified),-1,i,12,-5.5*,66%*,i
CC1CCN(S(=O)(=O)c2nnc(NC(=O)c3cccc([N+](=O)[O-])c3)s2)CC1,5,i,4,-9.6*,60%*,i
Cc1cc(-c2csc(NC(=O)c3ccc(=O)[nH]c3)n2)c(C)n1Cc1ccccc1,-10,i,-1,i,x,x
CC1CN(CCc2ccccc2)c2nc3c(c(=O)n(CC(N)=O)c(=O)n3C)n2C1 (stereo unspecified),2,i,5,i,x,x
O=C(CSc1nc2ccccc2[nH]1)c1ccc2c(c1)OCO2,-13,i,-5,-6.1*,36%*,i
Cc1ccc(S(=O)(=O)NCc2csc(-c3cccs3)n2)cc1,1,i,-6,i,x,x
CC(NCC(=O)Nc1ccccc1C(=O)NC1CC1)c1ccc(S(C)(=O)=O)cc1 (stereo unspecified),4,x,0,x,x,x
CCCCN(C)CCNC(=O)CN1C(=O)CSc2ccc(S(=O)(=O)N3CCCC3)cc21,-5,i,2,-5.7*,58%*,i
CN(C)CCNC(=O)C(=O)NCC(c1ccc2c(c1)OCO2)N1CCN(c2ccc(F)cc2)CC1 (stereo unspecified),6,i,1,-5.5*,45%*,i
CCN(Cc1nc2ccccc2c(=O)[nH]1)C(=O)COc1ccccc1-c1ccccc1,1,x,4,x,x,x
Cc1ccc(C(=O)Nc2ncc([N+](=O)[O-])s2)cc1,-18,i,8,-5.9*,56%*,i
NS(=O)(=O)c1ccc(CCNCc2ccccc2OCc2ccc(Cl)cc2)cc1,7,i,-2,-5.1*,27%*,i
Cc1nn(C)c(C)c1CN(C)S(=O)(=O)c1ccc(F)cc1,-4,i,10,i,x,x
Cc1cc(N2CCCCC2)nc(N2CCCCC2)n1,-7,i,7,i,x,x
COc1ccc(S(=O)(=O)CCC(=O)N2c3ccccc3CC2C)cc1 (stereo unspecified),-2,i,-9,i,x,x
O=C(c1ccco1)N1CCC(c2nc(-c3ccccc3Cl)no2)CC1,1,i,2,-5.7*,i,i
O=C(C[n+]1cc(Br)cc2ccccc21)c1ccc(Cl)cc1,5,i,0,-6.9*,32%*,i
Cc1noc(C)c1S(=O)(=O)N(C)C[C@H]1Oc2c(NS(=O)(=O)c3cn(C)cn3)cccc2C(=O)N([C@H](C)CO)C[C@@H]1C,4,x,7,x,x,x
CCC(C(=O)NCc1ccccc1OC)c1ccccc1 (stereo unspecified),8,i,-2,i,i,i
